DNMT1 inh = DNMT1 (human) enzyme inhibition; DNMT1 molecular beacon, Hinp1I cleavage, fluorescence; AID 588458; 360,000 tested, 0.83% active; inhibition (reported as % activation of signal), % at 10 µM; in the data active means inhibition above about 50%
LMPTP inh = blocks human LMPTP phosphatase. recombinant LMPTP-A, OMFP fluorogenic substrate, fluorescence intensity. 360,000 tested, 0.22% active. P24666. inhibition, % at 20 µM. AID 651560;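 active means compounds that cut the enzyme signal by at least half of the control window in the single-dose screen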
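Assay system: LMPTP-A phosphatase enzyme | Input: 0.625 nM enzyme | Also added: Fluorogenic phosphatase substrate OMFP at 400 µM final | Compound dosing: One test concentration per compound, 20 µM, with 3% DMSO overall | Schedule: 50 min enzyme reaction at room temperature, protected from light | Signal: Fluorescence intensity | Benchmarks: no-enzyme and uninhibited controls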
STEP inh = blocks human striatal-enriched tyrosine phosphatase. inhibition, % at 20 µM. P54829. recombinant STEP, OMFP fluorogenic substrate, fluorescence. AID 588621. 360,000 tested, 0.25% active;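 active means inhibition at 20 µM, scaled per plate between control wells, above about 37%, limit read from the data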
Target sequence (P54829 whole entry, looked up): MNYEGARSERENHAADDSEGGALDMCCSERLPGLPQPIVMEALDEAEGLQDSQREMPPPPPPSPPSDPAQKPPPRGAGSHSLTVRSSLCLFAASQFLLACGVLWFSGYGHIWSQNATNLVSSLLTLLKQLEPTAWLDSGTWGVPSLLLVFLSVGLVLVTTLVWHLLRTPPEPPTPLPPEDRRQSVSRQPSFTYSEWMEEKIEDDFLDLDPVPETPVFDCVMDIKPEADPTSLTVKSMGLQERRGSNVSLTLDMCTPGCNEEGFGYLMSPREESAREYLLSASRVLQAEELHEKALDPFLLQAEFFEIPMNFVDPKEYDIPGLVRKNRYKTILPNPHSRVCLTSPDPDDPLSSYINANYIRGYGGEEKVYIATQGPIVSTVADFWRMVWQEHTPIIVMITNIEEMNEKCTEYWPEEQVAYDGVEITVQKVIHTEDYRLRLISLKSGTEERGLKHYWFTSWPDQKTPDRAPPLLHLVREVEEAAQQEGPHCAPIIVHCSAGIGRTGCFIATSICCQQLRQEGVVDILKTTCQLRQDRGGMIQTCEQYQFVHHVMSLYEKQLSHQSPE
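System: isolated STEP enzyme; schedule: 20 min enzyme reaction at room temperature, protected from light; medium: Bis-Tris buffer pH 6.0, 2.5 mM DTT, 0.005% Tween 20; signal: fluorescence, 480/540 nm; dosing: single compound dose of 20 µM, 1% DMSO final; also added: OMFP substrate, 25 µM final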
SUMO1 PPI mod = modulators of human SUMO1-mediated protein-protein interactions; 360,000 tested, 0.33% active; inhibition, % at 20 µM; AID 602429; SUMO1 binding to a labelled peptide, TR-FRET, 1 h; in the data active means inhibition above about 37%
Scp1 inh = blocks human Scp-1 phosphatase activity | 340,000 tested, 0.88% active | inhibition, % at 20 µM | Q9GZU7 | Recombinant Scp1, phosphopeptide, malachite green phosphate absorbance;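 active means inhibition above about 50% at 20 µM, limit read from the data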
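Test system: SCP-1 phosphatase catalytic domain, residues 76-261; measured by: colorimetric phosphate reagent with accelerator and stabiliser, absorbance at 630 nm; timing: enzyme reaction 45 min at room temperature, colour 5 min, stabilisation 30 min; also added: Phosphorylated 17-residue peptide substrate; compound dosing: one concentration, 20 µM, with 1.0% DMSO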
Hits are given with their value; . = inactive; / = no result given; + = active, no number. Shown are actives, neighbours in structure and some others; about 1.8% of the full set was active somewhere.

SMILES	DNMT1 inh	LMPTP inh	STEP inh	SUMO1 PPI mod	Scp1 inh
CC(=O)c1c(C)[nH]c(C(=O)Nc2cccc3ccccc23)c1C	.	.	.	.	.
CCCCn1nnnc1C(c1cc2ccccc2o1)N1CCN(c2cc(C)nc3ccccc23)CC1 (configuration not stated)	/	78	/	.	/
CCOC(=O)c1c(NC(=O)C2CCCO2)sc(C)c1C (configuration not stated)	.	.	.	.	.
CC(=O)N/N=C\c1cccc(OC/C=C/c2ccccc2)c1	.	.	.	.	.
CNc1nc2c(-c3ccc(Cl)cc3)nnn2c2ccccc12	.	76	.	.	.
COC(=O)N1CCN(c2ccc(C(C)=O)cc2)CC1	.	.	.	.	.
O=C(Nc1ccc2nc(-c3ccco3)c(-c3ccco3)nc2c1)N1CCCCCC1	/	/	/	/	88
Cc1ccc(C)c(S(=O)(=O)N2CCN(C(=O)c3ccncc3)CC2)c1	.	.	.	.	.
Clc1ccc(-c2nn3c(-c4ccccc4)nnc3s2)cc1	.	.	.	.	.
Cc1ccc([N+](=O)[O-])cc1N=Nc1c(-c2ccc([N+](=O)[O-])cc2)[nH]n(C(N)=S)c1=O	.	.	.	.	63
Oc1ccc(N=Cc2ccc(O)c(O)c2)cc1	65.4	.	.	50.8	.
COc1cc2c(cc1OC)/C(=C/C(=O)c1ccc(OC)c([N+](=O)[O-])c1)NCC2	.	.	.	42	.
CC(=O)c1ccc(S(=O)(=O)NCC(=O)N2CCN(C/C=C/c3ccccc3)CC2)cc1	.	.	.	.	.
CC1(C2CC2)NC(=O)N(CC(=O)NCC(=O)Nc2ccc(F)c(F)c2F)C1=O (configuration not stated)	.	.	.	.	.
N#C/C(=C/N1CCOCC1)c1ccccc1	.	.	.	.	.
FC(F)(F)c1cnc(/C=C/Nc2ccccc2Cl)c(Cl)c1	.	.	.	.	.
COc1ccc(NC(=S)Nc2ccc3nsnc3c2)cc1	64	.	.	58	.
CC(=O)Nc1ccc(CNc2nc(NCC3CC3)nc3ccsc23)cc1	.	60	.	.	/
CC(=O)N=c1c(C#N)cc2c(=O)n3ccccc3nc2n1CCCOC(C)C	.	.	.	.	.
Cn1c(=O)c2c(ncn2CC(=O)OCC(=O)Nc2ccc(F)cc2F)n(C)c1=O	.	.	.	.	.
COc1ccc(Nc2nc(NCc3cccs3)nc3ccsc23)cc1OC	.	56	.	.	/
CCOC(=O)C1(C)CCCCCN1C(=O)c1ccc(C(=O)OC)cc1 (configuration not stated)	.	.	.	.	/
COCCN(Cc1nc(-c2ccc(-c3ccccc3)cc2)oc1C)C(C)C	.	.	.	.	.
COc1ccc(-c2cc(=O)oc3c(C)c(OCC(=O)Nc4cccnc4)ccc23)cc1	.	.	.	41.3	.
CCOC(=O)c1c(C)nc2sc3c(=O)n(-c4ccc(C)cc4)cnc3c2c1-c1ccc(OC)cc1	.	.	.	40.4	.
SMILES	DNMT1 inh	LMPTP inh	STEP inh	SUMO1 PPI mod	Scp1 inh
Cc1ccc(NC(=O)CN2C(=O)N/C(=C/c3cccn3-c3ccc(C(=O)O)cc3)C2=O)cc1	106.8	50.0	97.0	49.4	92.7
COc1cc([C@@H]2OC[C@@H]3[C@H]2CO[C@@H]3c2ccc3c(c2)OCO3)ccc1O	.	.	.	.	.
Cc1nn(C(C)C)c(C)c1CN1CCC(C(=O)Nc2cccc(-c3cccc(F)c3)c2)CC1	.	.	.	.	.
CCOc1cccc(C(=O)Nc2cccc(-c3nnc(-c4ccc(C)cc4)o3)c2)c1	66	.	.	.	.
CN(C(=O)Cn1nc(C(=O)O)c2ccccc2c1=O)C1CCCCC1	.	.	.	.	.
N#Cc1c(NC(=O)c2ccc(Br)o2)n(-c2ccccc2)c2nc3ccccc3nc12	51	.	.	.	.
Cn1c2ccccc2c(=O)c2cc(C#Cc3ccccn3)ccc21	.	.	.	.	58
CCCC(C(=O)NC1CCCC1)N(CC1CCCO1)C(=O)CNS(=O)(=O)c1ccc(F)cc1 (configuration not stated)	.	.	.	.	.
O=C(/C=C/c1ccc([N+](=O)[O-])cc1)c1ccco1	.	.	.	.	.
CCCc1ccc(C(O)c2ncc(-c3ccc(OC)cc3)[nH]2)cc1 (configuration not stated)	.	.	.	.	/
O=C(N/N=C/c1ccc(Cl)cc1)C(=O)N1CCCCCC1	.	.	.	.	.
S=c1[nH]nc(-c2ccncc2)n1/N=C/c1cn(-c2ccccc2)nc1-c1ccccc1	.	.	.	.	.
COc1ccc(C(=O)Nc2nc3cc4c(cc3s2)OCO4)c(OC)c1	.	.	.	60	.
CCOC(=O)CCC(NC(=O)CCCCC(=O)NC(CCC(=O)OCC)C(=O)OCC)C(=O)OCC (configuration not stated)	.	.	.	.	.
CCOc1ccc(NC2=CC(=O)C(=O)c3ccccc32)cc1	.	.	.	.	57
c1ccc(-c2cc(NCCN3CCCCC3)c3ccccc3n2)cc1	.	90.3	.	.	.
CCOC(=O)c1sc(N/N=C/c2cc(Br)c(O)c(OC)c2)nc1C	.	.	84	.	.
COc1cc(C(=O)NCC(=O)OCC(=O)c2cccc3ccccc23)cc(OC)c1OC	.	.	.	61	.
O=C1CCCN2N=C(SCC(=O)Nc3ccc(F)cc3F)SC2=N1	.	.	.	.	.
COc1ccc2nc(NC(=O)c3cc(C)oc3C)sc2c1	.	.	.	.	.
CCOc1cccc(C=NNc2ccc(S(=O)(=O)Nc3ccccc3C(=O)O)cc2[N+](=O)[O-])c1O	.	.	.	.	.
C/C=C/C=C\C(=O)Nc1cccc(C2=NOC3(C2)C[C@H](C(N)=O)N(C(=O)CC#N)C3)c1 (some centres not stated)	.	.	.	71	67
NC(=S)N=Nc1c(O)cc(O)c2[nH]c(=O)ccc12	66	.	.	69	85
O=C1C=C(O)c2c(O)cc(O)c(O)c2C1=O	.	76	95	.	.
CCOc1ccc(C2/C(=C(\O)c3ccc4c(c3)OCCO4)C(=O)C(=O)N2CCN2CCOCC2)cc1OCC (configuration not stated)	.	.	.	.	.
SMILES	DNMT1 inh	LMPTP inh	STEP inh	SUMO1 PPI mod	Scp1 inh
CCOC(=O)c1cnc(SSc2ncc(C(=O)OCC)c(N)n2)nc1N	.	78	.	.	.
COc1ccccc1CCNC(=O)c1cccc(NC(=O)CC2SC(N3CCCCC3)=NC2=O)c1 (configuration not stated)	.	.	.	.	.
CN(C)c1ccc(N=Nc2ccc(S(N)(=O)=O)cc2)cc1	.	53	94	.	.
Cc1ccc(NC(=O)Cn2nc(C(=O)O)c3ccccc3c2=O)cc1S(=O)(=O)N1CCOCC1	.	.	.	.	.
CCC(c1nnnn1-c1c(C)cccc1C)N1CCN(CCN2CCOCC2)CC1 (configuration not stated)	/	.	/	.	/
CSc1nc(N(C)CCO)c2sc3nc(-c4ccco4)c4c(c3c2n1)CCC4	.	.	.	.	79
Nc1ccc(NC(=O)c2ccc(C(=O)Nc3ccc(N)cc3)cc2)cc1	.	.	.	59	.
CCc1ccc(OC)c(S(=O)(=O)NCc2cccs2)c1	.	.	.	.	.
